# According to ChEMBL document CHEMBL1125869, “Calcium-independent phosphodiesterase inhibitors as putative antidepressants: [3-(bicycloalkyloxy)-4-methoxyphenyl]-2-imidazolidinones” (J Med Chem, 1991):
# Assays:
# [1] = target: T1, Phosphodiesterase 4 (Rattus norvegicus, UniProt P14270+P14646+P14644+P54748); test: Inhibition of calcium-independent Phosphodiesterase 4; type: protein assay
# How it was run: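 Enzyme taken from the 105000g supernatant of female Sprague-Dawley rat cerebral cortex and separated from the calcium-dependent form on Sephadex G-200. Substrate was 1.0 μM [3H]cAMP in Tris-HCl pH 7.5/MgCl2, run in triplicate for 8 min at 37 °C and stopped by heat. [3H]5'-AMP was separated on boronate affinity gel and counted. IC50 came from semilog plots over three log concentrations in triplicate.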
# [2] = species on record: Mus musculus; test: Minimum effective peroral dose (MED) in mouse forced-swim test; type: functional; details: po, read-out: MED
# How it was run: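 Mice dosed orally, with compound in vehicle at 1 mL/100 g. One hour later they were placed in water at 25 °C. After 2 min habituation, immobility was rated ten times at 30-s intervals and expressed as percent of control. At least four half-log-spaced doses were given, with nine mice per dose. MED was the lowest dose giving a statistically significant decrease in immobility.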
# [3] = target: T1, Phosphodiesterase 4; test: Inhibition of [3H]- rolipram binding to rat cerebral cortex membranes; type: cell membranes, Membrane
# How it was run: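 Cerebral cortex membranes homogenized in ice-cold 50 mM Tris-HCl pH 8.0 with 1.2 mM MgCl2, spun at 30000g for 20 min at 4 °C, washed once and resuspended at 0.5 mg protein/mL. (±)-[3H]rolipram at 2 nM final, 30 min at 25 °C, triplicates per concentration. Nonspecific binding defined with Ro 20-1724 (10 μM). Filtration, then scintillation counting. IC50 taken from semilog plots over several log concentrations.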
# [4] = system: Mus musculus; test: Reversal of reserpine-induced hypothermia in mice by intraperitoneal dose; type: functional; details: ip, read-out: MED
# How it was run: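 Individually housed mice at 20 °C received reserpine 2 mg/kg sc 18 h before test. Rectal temperature was measured before and 1 h after dosing with test drug in 5% DMSO/5% Emulphor 620/90% saline. At least four half-log-spaced doses were given, with nine mice per dose. MED was the dose giving a statistically significant temperature increase.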
IC50 [1],IC50 [3],SMILES,minimal effective dose [2],minimal effective dose [4]
3100 nM,100 nM,COc1ccc(C2CNC(=O)N2C)cc1OC1CC2C3CCC(C3)C12 (stereo not given),> 32 mg/kg,
2500 nM,81 nM,COc1ccc(C2CNC(=O)N2C)cc1OC1CC2CCC1CC2 (stereo not given),,> 3200 µg/kg
1400 nM,> 100 nM,COc1ccc(C2CNC(=O)N2C)cc1OC1CC2C3CCC(C3)C2C1 (stereo not given),> 32 mg/kg,3200 µg/kg
2400 nM,> 100 nM,COc1ccc(C2CNC(=O)N2C)cc1OC1CC2CCC(C2)C1 (stereo not given),> 32 mg/kg,> 3200 µg/kg
,,COc1ccc(C2CNC(=O)N2C)cc1O[C@H]1CC2CC1C1CCCC21 (stereo not given in full),32 mg/kg,320 µg/kg
,,COc1ccc(C2CNC(=O)N2C)cc1O[C@H]1CC2CCC1C2 (stereo not given in full),> 32 mg/kg,1000 µg/kg
220 nM,2.6 nM,COc1ccc(C2CNC(=O)N2C)cc1O[C@@H]1CC2CCC1C2 (stereo not given in full),1 mg/kg,0.03 µg/kg
490 nM,10 nM,COc1ccc(C2CNC(=O)N2C)cc1O[C@@H]1CC2CC1C1CCCC21 (stereo not given in full),10 mg/kg,320 µg/kg
290 nM,21 nM,COc1ccc(C2CNC(=O)N2C)cc1O[C@@H]1CC2CC1c1ccccc12 (stereo not given in full),> 32 mg/kg,1000 µg/kg
11000 nM,> 100 nM,COc1ccc(C2CNC(=O)N2C)cc1OC1C2CC3CC(C2)CC1C3 (stereo not given),> 32 mg/kg,3200 µg/kg
130 nM,3.1 nM,COc1ccc(C2CNC(=O)N2C)cc1OC1CC2C=CC1C2 (stereo not given),0.1 mg/kg,100 µg/kg
,,COc1ccc(C2CNC(=O)C2)cc1OC1CCCC1 (stereo not given) [ROLIPRAM],1.8 mg/kg,0.1 µg/kg
